Measurements as given in the M2OR odorant receptor database.

Assays:
Conditions in all cases: stereoisomer not certain
OR5P3 (Homo sapiens) = biological target: T1, OR5P3 (Homo sapiens) (UniProt Q8WZ94)
T1 sequence (whole entry): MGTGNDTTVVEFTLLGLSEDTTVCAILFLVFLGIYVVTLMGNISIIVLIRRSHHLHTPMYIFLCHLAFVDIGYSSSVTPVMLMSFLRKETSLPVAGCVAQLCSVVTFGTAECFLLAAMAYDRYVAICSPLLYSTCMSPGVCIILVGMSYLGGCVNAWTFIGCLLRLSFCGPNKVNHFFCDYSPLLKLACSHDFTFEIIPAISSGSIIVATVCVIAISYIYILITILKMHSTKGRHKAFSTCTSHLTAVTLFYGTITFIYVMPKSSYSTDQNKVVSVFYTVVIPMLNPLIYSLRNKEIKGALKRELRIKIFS
How it was run: (§1)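 Transient luciferase assays in mammalian cell lines were common, though methods varied by source. The values come from published papers and their supplementary material, with extra details from the original authors when needed. Responsive refers to a measured signal the original authors judged statistically different from baseline, and non-responsive (inactive) to the remainder.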

OR5P3 L301R = system: OR5P3 L301R
OR5P3 L301R, sequence (as listed by the source, stated change not applied): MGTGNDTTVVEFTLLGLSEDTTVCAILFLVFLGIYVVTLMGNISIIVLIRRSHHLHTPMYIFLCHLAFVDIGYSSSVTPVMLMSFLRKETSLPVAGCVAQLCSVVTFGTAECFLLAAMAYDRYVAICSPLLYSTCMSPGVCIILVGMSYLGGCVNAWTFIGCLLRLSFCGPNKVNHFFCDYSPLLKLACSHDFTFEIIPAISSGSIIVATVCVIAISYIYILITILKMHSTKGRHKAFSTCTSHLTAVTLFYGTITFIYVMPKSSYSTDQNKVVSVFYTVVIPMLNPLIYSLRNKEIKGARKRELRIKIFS
How it was run: as §1

OR5R1 C122R S128G F184L = system: OR5R1 C122R S128G F184L
How it was run: as §1

OR5T1 (Homo sapiens) = OR5T1 (Homo sapiens) (UniProt Q8NG75)
OR5T1 (Homo sapiens), sequence (Q8NG75 whole entry): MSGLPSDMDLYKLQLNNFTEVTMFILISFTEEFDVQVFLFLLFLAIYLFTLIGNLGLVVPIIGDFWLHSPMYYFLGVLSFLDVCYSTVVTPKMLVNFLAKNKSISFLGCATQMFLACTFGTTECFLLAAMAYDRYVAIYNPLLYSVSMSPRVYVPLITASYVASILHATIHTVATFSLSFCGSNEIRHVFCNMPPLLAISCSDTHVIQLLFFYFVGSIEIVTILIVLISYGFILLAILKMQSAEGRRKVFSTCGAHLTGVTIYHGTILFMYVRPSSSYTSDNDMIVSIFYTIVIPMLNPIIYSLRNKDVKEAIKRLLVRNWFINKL
How it was run: as §1

OR5T2 (Homo sapiens) = OR5T2 (Homo sapiens) (UniProt Q8NGG2)
OR5T2 (Homo sapiens), sequence (Q8NGG2 whole entry): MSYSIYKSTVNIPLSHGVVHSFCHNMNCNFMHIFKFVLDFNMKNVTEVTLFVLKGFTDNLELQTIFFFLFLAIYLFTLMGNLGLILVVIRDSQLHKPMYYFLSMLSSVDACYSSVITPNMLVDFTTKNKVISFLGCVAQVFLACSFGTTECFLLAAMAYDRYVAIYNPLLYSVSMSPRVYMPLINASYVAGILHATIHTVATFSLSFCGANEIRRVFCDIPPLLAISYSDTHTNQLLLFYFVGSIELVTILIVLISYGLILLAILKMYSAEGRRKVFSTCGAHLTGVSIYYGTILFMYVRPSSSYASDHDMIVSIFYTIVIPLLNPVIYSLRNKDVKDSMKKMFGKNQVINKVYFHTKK
How it was run: as §1

OR5T2 S4G = system: OR5T2 S4G
OR5T2 S4G, sequence (as listed by the source): as the sequence (Q8NGG2 whole entry) above, with S4G counted along it
How it was run: as §1

OR5T3 (Homo sapiens) = OR5T3 (Homo sapiens) (UniProt Q8NGG3)
OR5T3 (Homo sapiens), sequence (Q8NGG3 whole entry): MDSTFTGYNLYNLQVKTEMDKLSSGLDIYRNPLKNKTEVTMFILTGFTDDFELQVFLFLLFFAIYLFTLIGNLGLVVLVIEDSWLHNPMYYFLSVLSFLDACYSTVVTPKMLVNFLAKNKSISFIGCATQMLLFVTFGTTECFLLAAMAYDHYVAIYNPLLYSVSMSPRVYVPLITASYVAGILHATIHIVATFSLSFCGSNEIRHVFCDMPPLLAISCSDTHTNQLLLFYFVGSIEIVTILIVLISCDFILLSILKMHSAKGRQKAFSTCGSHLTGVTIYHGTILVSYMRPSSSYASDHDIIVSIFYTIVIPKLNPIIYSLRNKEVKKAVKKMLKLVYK
How it was run: as §1

OR5V1 (Homo sapiens) = OR5V1 (Homo sapiens) (UniProt Q9UGF6)
OR5V1 (Homo sapiens), sequence (Q9UGF6 whole entry): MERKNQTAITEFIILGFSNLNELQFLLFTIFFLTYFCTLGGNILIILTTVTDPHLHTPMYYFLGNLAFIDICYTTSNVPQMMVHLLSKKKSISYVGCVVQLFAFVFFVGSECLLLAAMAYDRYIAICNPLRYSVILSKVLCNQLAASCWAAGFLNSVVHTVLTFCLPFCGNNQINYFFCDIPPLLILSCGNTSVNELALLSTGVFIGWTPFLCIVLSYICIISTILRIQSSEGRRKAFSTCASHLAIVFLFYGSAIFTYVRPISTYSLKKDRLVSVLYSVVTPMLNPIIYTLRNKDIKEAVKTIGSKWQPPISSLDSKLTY
How it was run: as §1

OR5W2 (Homo sapiens) = OR5W2 (Homo sapiens) (UniProt Q8NH69)
OR5W2 (Homo sapiens), sequence (Q8NH69 whole entry): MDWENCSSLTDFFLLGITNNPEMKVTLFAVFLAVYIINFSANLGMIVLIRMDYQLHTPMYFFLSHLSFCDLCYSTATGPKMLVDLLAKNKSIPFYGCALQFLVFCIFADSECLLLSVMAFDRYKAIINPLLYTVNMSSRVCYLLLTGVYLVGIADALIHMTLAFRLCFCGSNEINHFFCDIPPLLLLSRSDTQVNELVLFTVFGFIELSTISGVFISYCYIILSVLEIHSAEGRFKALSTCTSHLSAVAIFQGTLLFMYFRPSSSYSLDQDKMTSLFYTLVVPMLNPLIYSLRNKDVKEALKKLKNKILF
How it was run: as §1

OR5W2 R189C = system: OR5W2 R189C
OR5W2 R189C, sequence (as listed by the source, stated change not applied): as the sequence (Q8NH69 whole entry) above, with R189C counted along it
How it was run: as §1

OR6A2 (Homo sapiens) = OR6A2 (Homo sapiens) (UniProt O95222)
OR6A2 (Homo sapiens), sequence (O95222 whole entry): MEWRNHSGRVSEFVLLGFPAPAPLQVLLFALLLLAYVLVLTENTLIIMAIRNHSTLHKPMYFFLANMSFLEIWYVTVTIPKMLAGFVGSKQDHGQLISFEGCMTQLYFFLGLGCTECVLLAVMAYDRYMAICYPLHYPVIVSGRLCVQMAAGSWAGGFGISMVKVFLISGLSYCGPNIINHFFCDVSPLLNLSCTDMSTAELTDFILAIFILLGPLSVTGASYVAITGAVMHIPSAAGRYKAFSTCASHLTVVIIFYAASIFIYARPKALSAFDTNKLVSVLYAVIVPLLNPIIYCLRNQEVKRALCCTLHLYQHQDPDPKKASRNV
How it was run: as §1

OR6A2 I50V = system: OR6A2 I50V
OR6A2 I50V, sequence (as listed by the source, stated change not applied): as the sequence (O95222 whole entry) above, with I50V counted along it
How it was run: as §1

OR6B1 (Homo sapiens) = OR6B1 (Homo sapiens) (UniProt O95007)
OR6B1 (Homo sapiens), sequence (O95007 whole entry): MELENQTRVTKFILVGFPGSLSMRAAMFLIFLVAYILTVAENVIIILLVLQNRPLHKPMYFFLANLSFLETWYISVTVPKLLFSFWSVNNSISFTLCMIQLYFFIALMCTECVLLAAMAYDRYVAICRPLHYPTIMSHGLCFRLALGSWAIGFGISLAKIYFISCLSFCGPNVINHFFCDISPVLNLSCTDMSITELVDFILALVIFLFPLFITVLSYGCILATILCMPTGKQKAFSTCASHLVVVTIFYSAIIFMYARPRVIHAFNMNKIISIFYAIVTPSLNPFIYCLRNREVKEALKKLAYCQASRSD
How it was run: as §1

OR6B2 (Homo sapiens) = OR6B2 (Homo sapiens) (UniProt Q6IFH4)
OR6B2 (Homo sapiens), sequence (Q6IFH4 whole entry): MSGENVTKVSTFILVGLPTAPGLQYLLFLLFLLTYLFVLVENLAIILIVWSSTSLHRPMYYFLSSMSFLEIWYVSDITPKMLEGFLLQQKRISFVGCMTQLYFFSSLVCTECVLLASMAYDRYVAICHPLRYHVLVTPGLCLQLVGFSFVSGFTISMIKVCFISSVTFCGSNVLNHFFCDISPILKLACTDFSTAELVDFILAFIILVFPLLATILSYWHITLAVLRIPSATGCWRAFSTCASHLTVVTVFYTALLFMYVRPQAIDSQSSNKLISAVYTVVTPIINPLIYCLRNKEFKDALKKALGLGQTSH
How it was run: as §1

OR6B2 R122C C179R = system: OR6B2 R122C C179R
How it was run: as §1

OR6B3 (Homo sapiens) = OR6B3 (Homo sapiens) (UniProt Q8NGW1)
OR6B3 (Homo sapiens), sequence (Q8NGW1 whole entry): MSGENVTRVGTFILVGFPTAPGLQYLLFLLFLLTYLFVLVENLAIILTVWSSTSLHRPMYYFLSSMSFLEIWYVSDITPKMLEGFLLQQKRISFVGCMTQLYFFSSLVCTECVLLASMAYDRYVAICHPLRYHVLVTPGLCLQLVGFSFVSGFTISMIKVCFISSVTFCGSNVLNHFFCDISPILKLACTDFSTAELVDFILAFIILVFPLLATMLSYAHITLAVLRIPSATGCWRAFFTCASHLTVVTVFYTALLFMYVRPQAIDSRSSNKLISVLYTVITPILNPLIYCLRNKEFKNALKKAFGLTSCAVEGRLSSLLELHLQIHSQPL
How it was run: as §1

OR6B3 T48I R131C = system: OR6B3 T48I R131C
How it was run: as §1

OR6C1 (Homo sapiens) = OR6C1 (Homo sapiens) (UniProt Q96RD1)
OR6C1 (Homo sapiens), sequence (Q96RD1 whole entry): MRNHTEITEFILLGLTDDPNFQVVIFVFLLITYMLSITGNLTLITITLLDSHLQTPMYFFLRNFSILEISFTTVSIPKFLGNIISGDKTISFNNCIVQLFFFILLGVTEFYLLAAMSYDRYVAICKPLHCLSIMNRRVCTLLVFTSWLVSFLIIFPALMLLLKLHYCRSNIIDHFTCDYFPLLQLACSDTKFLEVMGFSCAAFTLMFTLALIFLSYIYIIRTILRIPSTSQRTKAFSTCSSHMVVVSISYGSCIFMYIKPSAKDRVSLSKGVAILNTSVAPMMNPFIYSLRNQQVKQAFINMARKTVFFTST
How it was run: as §1

OR6C1 C130Y H165D V246I = system: OR6C1 C130Y H165D V246I
How it was run: as §1

OR6C2 (Homo sapiens) = OR6C2 (Homo sapiens) (UniProt Q9NZP2)
OR6C2 (Homo sapiens), sequence (Q9NZP2 whole entry): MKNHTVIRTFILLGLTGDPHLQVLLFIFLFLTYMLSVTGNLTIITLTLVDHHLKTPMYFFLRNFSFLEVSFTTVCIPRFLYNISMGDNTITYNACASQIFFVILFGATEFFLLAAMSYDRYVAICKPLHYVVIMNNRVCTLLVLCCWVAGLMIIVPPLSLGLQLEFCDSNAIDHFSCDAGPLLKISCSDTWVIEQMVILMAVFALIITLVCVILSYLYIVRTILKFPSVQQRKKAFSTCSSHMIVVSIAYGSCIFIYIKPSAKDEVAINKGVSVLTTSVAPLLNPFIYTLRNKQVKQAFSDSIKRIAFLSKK
How it was run: as §1

Measured: odorant receptor agonist call;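 further: active if original authors judged signal statistically different from baseline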

CCC1CCC(=O)O1 (stereo not given)
inactive: OR5P3 (Homo sapiens)

O=c1cc(O)c2ccccc2o1
inactive: OR5P3 (Homo sapiens)

C=CCOC(=O)Cc1ccccc1
inactive: all assays above

C=CCc1ccccc1
inactive: OR5P3 (Homo sapiens)

Cc1c([N+](=O)[O-])c(C)c([N+](=O)[O-])c(C(C)(C)C)c1[N+](=O)[O-]
not listed: OR5P3 L301R | OR5R1 C122R S128G F184L | OR5T2 S4G | OR5W2 R189C | OR6A2 I50V | OR6B2 R122C C179R | OR6B3 T48I R131C | OR6C1 C130Y H165D V246I
inactive: all other assays above
